# DNMT1 inh: blocks human DNA methyltransferase DNMT1; DNMT1 molecular beacon, Hinp1I cleavage, fluorescence; inhibition (reported as % activation of signal), % at 10 µM; 360,000 compounds, 0.83% hits; in the data active = inhibition above about 50%
# Scp-1 inhibitor: blocks human Scp-1 phosphatase activity; Recombinant Scp1, phosphopeptide, malachite green phosphate absorbance; Q9GZU7; 340,000 compounds, 0.88% hits; AID 493091; inhibition, % at 20 µM;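 active = inhibition above about 50% at 20 µM, limit read from the data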;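 also: plate controls were DMSO wells with enzyme for no effect and wells lacking enzyme for full effect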
#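 System: SCP-1 catalytic domain; Reagent: Phospho 17-mer peptide substrate; Doses: one concentration, 20 µM, with 1.0% DMSO; Incubation: 45 min room-temperature reaction, 5 min colour, 30 min stabiliser; Signal: Phosphate-binding colour reagent, absorbance read at 630 nm.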
# STEP block: inhibitors of human striatal-enriched phosphatase STEP | P54829 | recombinant STEP, OMFP fluorogenic substrate, fluorescence | inhibition, % at 20 µM | 360,000 compounds, 0.25% hits | AID 588621;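 active = inhibition at 20 µM, scaled per plate between control wells, above about 37%, limit read from the data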;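 also: 0% = DMSO with enzyme and substrate and 100% = substrate only without enzyme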
#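 Measure: Control-normalized % inhibition with plate pattern correction | Test system: STEP phosphatase, cell-free reaction | Medium: pH 6.0 Bis-Tris with DTT and Tween 20 | Technique: Fluorescence, 480/540 nm | Times: Reaction 20 min, ambient temperature | Doses: Single compound dose of 20 µM, 1% DMSO final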
# NadD block: NadD (S. aureus) enzyme inhibition. purified NadD enzyme, colorimetric absorbance read-out. inhibition, % at 20 µM. 360,000 compounds, 0.78% hits. AID 602399; in the data active = inhibition above about 26%
# SUMO1 PPI mod: SUMO1-SIM interaction modulation; P63165; SUMO1 binding to a labelled peptide, TR-FRET, 1 h; inhibition, % at 20 µM; 360,000 compounds, 0.33% hits; AID 602429; in the data active = inhibition above about 37%
# LMPTP block: LMPTP (human) inhibition. P24666. recombinant LMPTP-A, OMFP fluorogenic substrate, fluorescence intensity. inhibition, % at 20 µM. 360,000 compounds, 0.22% hits. AID 651560;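 active = compounds that cut the enzyme signal by at least half of the control window in the single-dose screen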;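 also: plate controls were DMSO wells with enzyme plus substrate for no effect and substrate without enzyme for full effect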
#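 Buffer or medium: Bis-Tris pH 6.0, DTT, detergent; Assay system: LMPTP-A enzyme; Quantity: 0.625 nM enzyme; Detection: endpoint fluorescence intensity; Times: 50 min dark incubation at room temperature; Controls: substrate-only low control, DMSO enzyme-plus-substrate high control; Doses: single 20 µM dose; Read-out: percent inhibition versus substrate-only and uninhibited controls; Reagent: 400 µM OMFP.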
# Beacon interf DR: counter-screen for DNMT1 inhibitors: spectral interference, dose response; molecular beacon fluorescence; shares compounds with DNMT1 inh; 200 tested, under 10 active; AID 602382; IC50, µM; call rule not given here
# DNMT1 inh conf: DNMT1 inhibition confirmation, single concentration. shares compounds with DNMT1 inh. DNMT1 molecular beacon HinP1I cleavage, fluorescence. inhibition, % at 10 µM. 2,300 compounds, 8% hits. AID 602385;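 active = average inhibition of at least 30% in the single-concentration confirmation test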
# DNMT1 interf: shows spectral interference in the DNMT1 beacon assay | AID 602387 | shares compounds with DNMT1 inh | DNMT1 molecular beacon spectral interference counterscreen, fluorescence 485/520 | activation (fluorescence interference), % at 10 µM | 2,300 compounds, 1% hits;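 active = activation of at least 30% at 10 µM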;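 also: DNMT1 catalytic domain with a HinP1I cleavage step and a FAM/dabcyl DNA beacon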
# * = called active by the depositor; x = not tested or not shown. Sampled rows, rich in hits. Any-hit rate of the full collection: about 2.4%.
SMILES,DNMT1 inh,Scp-1 inhibitor,STEP block,NadD block,SUMO1 PPI mod,LMPTP block,DNMT1 inh conf,DNMT1 interf,others
COc1ccccc1N1CC(C(=O)OC(C)C(=O)Nc2ccc(F)cc2)CC1=O (stereo unspecified),-0.1,x,-0.6,4.4,1.3,-0.3,x,x,
Cc1ccc(/C=N\NC(=O)COc2ccc(C)cc2[N+](=O)[O-])cc1,13.8,-1.4,-2.0,-2.3,-11.7,0.6,x,x,
Cc1cc(NC(=O)c2ccco2)c(=O)n(Cc2cccc(C(F)(F)F)c2)c1,65.9*,-6.4,0.2,-6.2,-7.7,1.1,3.1,4.7,
CCOC(=O)/C(C#N)=C/c1ccc(OCC(=O)Nc2ccc(C)c(C)c2)c(OC)c1,54.1*,0.6,0.4,-1.3,1.5,2.1,2.4,-2.3,
O=C(N/N=C/c1ccc([N+](=O)[O-])o1)c1cc(-c2ccncc2)nc2ccccc12,7.3,29.5,0.5,16.7,-10.4,3.4,x,x,
CCOC(=O)N1CCN(C(=O)CSc2nc3ccccc3c(=O)n2-c2ccccc2)CC1,0.0,-8.1,-5.9,1.8,2.0,-1.4,x,x,
O=C(NC1CCCCC1)C(c1ccc(F)cc1)N(CCc1ccccc1)C(=O)CN1C(=O)c2ccccc2S1(=O)=O (stereo unspecified),58.7*,-5.7,-1.4,9.1,-1.7,0.7,5.2,1.9,
CCOC(=O)CC(c1ccc([N+](=O)[O-])cc1)n1c(C)ccc1C (stereo unspecified),7.0,-4.2,5.6,1.5,-10.4,1.5,x,x,
CCN(CC)CCOc1ccc2c(c1)C(=NO)c1cc(OCCN(CC)CC)ccc1-2,61.1*,13.0,-0.4,-7.9,-27.1,5.1,34.2*,-2.6,Beacon interf DR=>99
O=C(Nc1cccc(N2CCCC2)c1)c1cccs1,59.4*,-8.0,1.1,29.9,6.7,17.4,2.7,5.3,
O=C(O)CCN1C(=O)/C(=C/c2ccc(-c3nc4ccccc4s3)o2)SC1=S,98.6*,46.0,69.8*,29.6,91.0*,3.0,46.9*,-0.5,Beacon interf DR=>99
COc1cc(/C=C(\C#N)c2nc3ccccc3s2)ccc1OCC(=O)Nc1ccccc1,57.0*,-9.3,-3.5,2.4,0.3,2.2,5.4,6.1,
c1cnc2nc3c4ccccc4c4ccccc4c3nc2c1,51.5*,13.2,-1.6,10.4,35.6,8.4,-0.5,-0.1,
CCOC(=O)C1C(=O)CC(=O)CC1CC(C)SCC (stereo unspecified),79.0*,-7.0,-8.7,4.5,2.7,0.0,1.0,4.3,
CC(O)COc1ccc(/C(=N/O)c2ccccc2)cc1 (stereo unspecified),-0.7,-0.7,-0.7,-7.6,0.9,-2.8,x,x,
COc1cc([N+](=O)[O-])ccc1NC(=O)CN(C)C,-2.4,6.7,-1.2,6.2,-13.2,-0.9,x,x,
O=C(NCc1ccco1)c1nc2nc(-c3cccs3)cc(C(F)(F)F)n2n1,55.7*,20.8,0.4,-1.4,7.0,0.6,6.0,5.5,
O=C(c1cccc(Cl)c1)N1CCN(Cc2ccc3c(c2)OCO3)CC1,90.2*,-4.7,0.1,-1.6,5.3,0.0,1.6,2.1,
Cc1ccc(NC(=O)CCC(=O)OCC(=O)c2ccc(-c3ccccc3)cc2)cc1,51.2*,-4.1,0.5,8.4,3.1,1.5,4.7,0.3,
O=C(N=Nc1c(O)n(Cc2ccccc2)c2ccccc12)c1cc2ccccc2cc1O,81.6*,37.2,3.0,39.6*,-5.5,11.7,2.2,-7.7,
CCCCCC(=O)N1CC2(CC(c3cccc(NC(=O)COc4ccc(Cl)cc4)c3)=NO2)C[C@@H]1C(N)=O (stereo partly specified),-2.6,-0.2,2.3,7.5,-3.5,0.8,x,x,
O=C(COn1nnc2ccc(Cl)cc21)NCc1ccccc1,-0.7,-2.0,-4.5,-4.4,-1.9,-1.6,x,x,

# Source: PubChem BioAssay (Sanford-Burnham Center for Chemical Genomics)
